Screening results deposited in PubChem BioAssay by several laboratories.
A selection: hits, their analogues and other compounds. The true share with any hit is near 4.6%.
DSG3 Ab inh: human desmoglein-3 autoantibody binding inhibition; binding (percent of control), % at 10 µM; P32926; AID 588358; DSG3-coupled beads, scFv-anti-DSG3-GFP binding, flow cytometry; active compounds read low; 0.48% of 310,000 active;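 active means binding more than 3 SD below its plate's average and above zero; inconclusive means below that plate limit but binding exactly zero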;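 further: hits lower antibody fragment binding to DSG3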
Target sequence (P32926 whole entry, looked up, the tested form may be a part): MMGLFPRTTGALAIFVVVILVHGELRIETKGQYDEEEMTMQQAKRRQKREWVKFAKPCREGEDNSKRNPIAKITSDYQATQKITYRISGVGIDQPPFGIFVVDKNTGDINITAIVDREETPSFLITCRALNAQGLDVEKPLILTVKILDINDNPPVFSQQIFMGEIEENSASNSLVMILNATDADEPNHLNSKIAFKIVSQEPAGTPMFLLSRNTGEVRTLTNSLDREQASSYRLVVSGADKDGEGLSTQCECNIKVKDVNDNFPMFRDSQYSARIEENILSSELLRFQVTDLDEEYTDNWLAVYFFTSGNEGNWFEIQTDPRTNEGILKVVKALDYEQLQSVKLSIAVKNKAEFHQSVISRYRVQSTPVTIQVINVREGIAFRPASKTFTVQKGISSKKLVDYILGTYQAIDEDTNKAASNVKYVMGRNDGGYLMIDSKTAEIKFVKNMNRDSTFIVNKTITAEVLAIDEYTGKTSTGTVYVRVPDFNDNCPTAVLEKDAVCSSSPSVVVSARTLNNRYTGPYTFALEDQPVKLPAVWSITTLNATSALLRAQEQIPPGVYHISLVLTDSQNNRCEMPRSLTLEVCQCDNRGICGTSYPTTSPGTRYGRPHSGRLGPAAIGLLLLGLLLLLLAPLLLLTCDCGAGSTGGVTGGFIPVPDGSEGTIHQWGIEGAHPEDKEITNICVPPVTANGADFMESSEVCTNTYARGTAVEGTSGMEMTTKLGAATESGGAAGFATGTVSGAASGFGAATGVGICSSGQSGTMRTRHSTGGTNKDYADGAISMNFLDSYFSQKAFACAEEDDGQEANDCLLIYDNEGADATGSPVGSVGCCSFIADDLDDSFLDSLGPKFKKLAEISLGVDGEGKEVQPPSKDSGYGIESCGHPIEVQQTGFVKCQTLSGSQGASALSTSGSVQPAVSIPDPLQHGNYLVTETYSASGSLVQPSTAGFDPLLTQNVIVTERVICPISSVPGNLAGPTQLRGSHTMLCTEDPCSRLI
NLRP3 yeast inh: NALP3 inhibition in yeast | Yeast reconstituted NLRP3/ASC/caspase-1, beta-gal luminescence, 24 h | inhibition, % at 10 µM | 0.39% of 330,000 active;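 active means inhibition of 50% or more; inactive means inhibition below 50%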;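 further: plate controls were induced DMSO wells for no effect and uninduced yeast grown without galactose for full effect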
PolyA inhibitor: inhibitors of polyadenylation in S. cerevisiae | S. cerevisiae SKY197-pL101 polyadenylation reporter, beta-gal luminescence; efflux-impaired pdr1/pdr3 knockout yeast; score 100 = 6 SD above DMSO | activity score, % at 12 µM | 0.02% of 300,000 active;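 active means lowest replicate activity score at least 50, where 100 means six control SD above control mean; inconclusive means lowest score under 50 but half or more replicates reach 50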;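 further: yeast exposed to compound for 9 h at 30 °C; higher score means more reporter readthrough which indicates perturbed polyadenylation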
NALP1 inh: NALP1 inhibition | S. cerevisiae NALP1/ASC/caspase-1 growth, X-gal OD620, 72 h | inhibition, % at 10 µM | 0.61% of 280,000 active | AID 2071; in the data active means inhibition mostly above about 24%, no sharp cut-off; inactive means mostly below about 32%
ALR inh: inhibitors of human sulfhydryl oxidase ALR. P55789. purified ALR, DTT oxidation, H2O2 HRP-luminol luminescence. inhibition, % (test concentration not listed). 3.8% of 290,000 active. AID 485317;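 active means mean replicate inhibition above about 79%, with every replicate also reaching it, limit read from the data; inconclusive means only one of the two criteria met; inactive means mean below limit and not every replicate reaching it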
Arrestin-AP2 inh: human beta-arrestin and AP2 interaction inhibition. FITC-arrestin peptide / GST-AP2 beads, flow cytometry; AP2 beta2 appendage carries R879A mutation. inhibition, % at 10 µM. 0.31% of 340,000 active. AID 504490;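 active means inhibition above a set limit, near 3 SD of compounds lacking own fluorescence, cut at about 54% in these data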;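 further: plate controls were DMSO wells for no effect and 5 µM unlabelled arrestin peptide for full effect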
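System: GST-AP2 R879A glutathione beads; medium: PBS, Tween 20 0.05%, BSA 0.1%; reagent: fluorescein-tagged arrestin peptide at 50 nM final; schedule: pre-incubation 12 min, peptide binding 1 h, room temperature; detection: flow cytometry, FL1 (488/535 nm); read-out: inhibition as reduced fluorescein signal on beads, percent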
* marks the source's active call; other numbers are inactive results; ? = inconclusive; . = no result shown; ! = not active in a repeat.

SMILES	DSG3 Ab inh	NLRP3 yeast inh	PolyA inhibitor	NALP1 inh	ALR inh	Arrestin-AP2 inh
O=C(CSc1nnc2n1CCCCC2)Nc1ccc(N2CCOCC2)cc1	96	3	8	.	86*	23
COc1ccccc1/C=C/C(=O)OCC(=O)N1CCc2ccccc21	102	20	.	.	.	-12
O=C(Nc1ccc(Cl)cc1Cl)N1CCN(c2ncccn2)CC1	105	24	-1	42*	3	.
Cc1ccccc1OCC(=O)Nc1ccc(Cc2ccncc2)cc1	103	22	-3	22	-17	4
CC(C)NC(=O)N(C)C[C@H]1Oc2ccc(NC(=O)Nc3ccccc3)cc2C(=O)N([C@@H](C)CO)C[C@@H]1C	101	9	.	.	3	2
CC(=O)Nc1ccc(NC(=O)[C@H](C)NC(=O)c2ccco2)cc1	103	10	10	15	.	-3
C/C(=N\NC(=O)c1ccccc1F)c1ccc2c(c1)Nc1ccccc1S2	120	21	-25	25	54	0
CCCc1cc(=O)oc2cc(C)cc(OCC(=O)Nc3cccnc3)c12	112	4	-9	2	-9	-8
CCC[C@H]1CN(c2ccc(OC)cc2)C(=O)[C@@H]1CC(=O)NC	99	.	.	.	.	.
Cc1cccc(-n2c(O)c(C=Nc3ccc(O)cc3)c3ccccc3c2=O)n1	89	20	-2	28	99*	7
O=C(CSC1=NS(=O)(=O)c2ccccc2N1)Nc1ccc(F)cc1	108	2	8	.	97*	-1
CC1CCCN(S(=O)(=O)c2ccc(S(=O)(=O)N3CCCC3)cc2)C1 (stereo not given)	101	6	23	6	.	-6
O=[N+]([O-])c1ccccc1/C=N/n1c(C(F)(F)F)n[nH]c1=S	104	14	-13	7	95*	-24
CC(C)(C)NC(=O)NC(=O)CSc1n[nH]c(-c2ccccc2Br)n1	99	0	13	6	96*	5
O=C(N/N=C/c1ccc(O)cc1)/C(=C/c1ccccc1)CCO	98	2	3	10	100*	35
N#Cc1ccc(-c2ccc(F)cc2)nc1Oc1ccccc1	83	-6	-8	8	-24	-4
Cc1ccc(C)c(-n2ccnc2SCC(=O)Nc2cccc(S(=O)(=O)NC3=NCCC3)c2)c1	100	11	.	.	-4	-3
COc1ccc(CC(=O)Nc2nc3ccc(F)cc3s2)cc1S(=O)(=O)N1CCOCC1	78	-3	-12	39	99*	15
CC1(C)C(C=C(Cl)Cl)C1C(=O)Nc1ccc([N+](=O)[O-])cc1 (stereo not given)	.	.	.	57*	.	.
O=[N+]([O-])c1cc([N+](=O)[O-])c2nonc2c1Nc1ccc(O)cc1	99	20	24	6	99*	1
Cc1ccc(S(=O)(=O)N2CCN(C(=O)c3ccc(-n4cncn4)c([N+](=O)[O-])c3)CC2)c(C)c1	103	.	.	.	.	.
O=C(Nc1nnc(-c2ccc(Br)cc2)o1)c1ccco1	97	19	?	.	3	-1
COc1ccc(Cl)cc1NC(=O)NNC(=O)C(=O)Nc1ccc(F)cc1	102	.	.	.	.	.
CSCCC(NS(=O)(=O)c1ccc(Cl)cc1)C(=O)OCC(=O)N(C(C)C)C(C)C (stereo not given)	105	3	2	35*	0	0
CCCCCOc1ccc(CN2CCOCC2)cc1Cl	109	46	-20	7	-15	-1
SMILES	DSG3 Ab inh	NLRP3 yeast inh	PolyA inhibitor	NALP1 inh	ALR inh	Arrestin-AP2 inh
CC(=O)NN1C(=O)/C(=C/c2ccc(C(C)C)cc2)SC1=S	100	26	6	20	98*	-2
COc1ccc(N2CCN(C(=O)Cc3ccc(C)cc3)CC2)cc1	104	25	9	-7	80*	-11
CC1=CC(C)C(=O)N(C)C(C)=C1 (stereo not given)	106	.	.	.	.	.
C[C@H](CO)N1C[C@H](C)[C@H](CN(C)S(=O)(=O)c2ccc(Cl)cc2)OCc2ccccc2-c2c(n(C)c3ccccc23)C1=O	105	.	.	.	.	.
CCOc1cc(/C=N/NC(=O)NN(C)c2ncc(C(F)(F)F)cc2Cl)ccc1O	111	5	4	-3	99*	3
CCCCCn1c(=O)[nH]c2c(c1=O)CCC2	-1.0*	25	18	17	-1	3
CCCCN(C)C(=O)c1nc2ccccn2c1CN1CCC[C@H]1CO	95	13	18	11	.	-6
COC(=O)c1cccc(-n2sc3ccccc3c2=O)c1	38*	14	.	.	7	11
O=C(c1ccc(CS(=O)Cc2ccccc2Cl)o1)N1CCN(c2ccccn2)CC1 (stereo not given)	106	10	-1	23	99*	7
COc1cccc(/C=C2\NC(=O)NC2=O)c1O	88	18	24	-3	71	-10
Cc1oc(-c2ccccc2Cl)nc1CS(=O)CC(=O)NCCCN1CC(C)CC(C)C1 (stereo not given)	112	-9	38	22	89*	9
Cc1nc2ccccn2c1-c1ccnc(=S)[nH]1	105	1	0	9	100*	-27
CC1=Nc2ccc(C)cc2/C1=C/c1c(N)n2c(S(=O)(=O)C(C)C)nsc2nc1=O	104	.	7	11	.	4
Cc1ccc(NS(=O)(=O)c2ccc(C)c(NC(=S)NCCN3CCOCC3)c2)c(C)c1	108	7	.	.	.	2
COC(=O)c1c(NC(=O)c2ccco2)sc(C)c1C	102	14	-38	9	-1	0
COc1cc(C(=O)OCC(=O)Nc2ccccc2)cc2c1OCCO2	104	.	.	.	.	.
COc1cc(C)c(CNc2cccc(C)c2)cc1C	129	12	-2	1	44	20
CC(CCc1ccccc1)NC(=O)CN1CCN(c2ccccc2)CC1 (stereo not given)	105	35	-14	8	99*	48
CCN(CC)C(=O)c1sc(NC(=O)Cc2ccccc2)c(C#N)c1C	102	-9	6	-4	-4	11
COc1ccccc1NC(=O)CSC1=NCCN1	104	.	.	32	98*	-21
Nc1nnc(SCC(=O)OCC(=O)Nc2ccc(Br)cc2)s1	100	-4	6	22	99*	3
CC(C)(C)N(Cc1ccccc1)C(=O)COC(=O)CSc1ccc([N+](=O)[O-])cc1	105	18	3	.	35	-18
Cc1cc(N(C)C)ccc1N=Nc1ccc2ncccc2c1	97	43	0	10	94*	3
